Blank lines part the entries; values can stand above or below the compound they belong to. Active and inactive are the calls of the source. No cut-off for these calls is given here.
Tests used:
[1] = Inhibition of LIN28 (unknown origin) expressed in Escherichia coli BL21 (DE3) Rosetta interaction with FAM-labelled preE-let-7 miRNA (unknown origin) by fluorescence polarization assay; parameters: species or system Homo sapiens
How it was run: (§1)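 LIN28A (residues 16–187) purified by nickel affinity chromatography; tested both His-tagged and with tag removed by TEV protease. Protein titrated into FAM-labeled preE-let-7f-1, FP read alongside total fluorescence. Unlabeled preE-let-7f-1 as positive control. Dose–response over eight concentrations, top 60 μM or 30 μM, in quadruplicate; some IC50s extrapolated from the observed curves.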

[2] = Inhibition of human His-tagged LIN28A (16 to 187 residues) interaction with FAM-labelled preE-let-7f-1 miRNA (unknown origin) pretreated with protein for 30 mins followed by miRNA addition and measured after 15 mins by fluorescence polarization assay; how it was run: as §1
[3] = Stabilization of interaction of GST-fused C-terminal region of PMA2 YDI (unknown origin)/eGFP-fused tobacco 14-3-3 expressed in Escherichia coli incubated for 2 hrs by fluorescence based analysis relative to PPI-1
[4] = Stabilization of interaction of GST-fused C-terminal region of PMA2 YDI (unknown origin)/eGFP-fused tobacco 14-3-3 expressed in Escherichia coli incubated for 2 hrs by fluorescence based analysis
[5] = Inhibition of human His-tagged LIN28A(16 to 187 residues) interaction with mouse preE-let-7f-Cy3 miRNA at 2.5 to 75 uM pretreated with protein for 2 hrs followed by incubation with miRNA and measured after 15 mins by EMSA method relative to control; settings: dose 2.5-75 µM, time 135.0 min
[6] = Inhibition of human His-tagged LIN28A (16 to 187 residues) interaction with mouse preE-let-7f-Cy3 miRNA pretreated with protein for 2 hrs followed by incubation with miRNA and measured after 15 mins by EMSA method; settings: time 135.0 min
JAR [7] = assay: Inhibition of LIN28/let-7 miRNA interaction in human JAR cells assessed as increase in cellular let-7g mature miRNA level at 5 to 20 uM measured after 24 hrs by RT-qPCR analysis; assay type: cell-based; settings: dose 5-20 µM
JAR [8] = assay: Inhibition of LIN28/let-7 miRNA interaction in human JAR cells assessed as increase in cellular let-7a mature miRNA level at 5 to 20 uM measured after 24 hrs by RT-qPCR analysis; assay type: cell-based; settings: dose 5-20 µM
[9] = target: T1, Protein lin-28 homolog A (Homo sapiens) (UniProt Q9H9Z2); assay: Inhibition of LIN28A cold shock domain (16 to 126 residues) (unknown origin) assessed as increase in thermal stability measured after 45 mins by differential scanning fluorimetry; settings: dose 0.78-100 µM
T1 sequence (whole entry): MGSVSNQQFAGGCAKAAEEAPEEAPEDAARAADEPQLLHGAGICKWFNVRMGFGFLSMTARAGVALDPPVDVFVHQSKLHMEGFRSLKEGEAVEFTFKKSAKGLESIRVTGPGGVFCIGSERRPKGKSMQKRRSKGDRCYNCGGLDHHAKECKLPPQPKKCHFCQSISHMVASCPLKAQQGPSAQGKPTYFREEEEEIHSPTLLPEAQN

Structure (SMILES): O=C(O)c1cccc(N2C(=O)C(O)=C(C(=O)c3ccccc3)C2c2ccc(-c3nccs3)cc2)c1 (configuration not stated)
- IC50 [2]: 30 µM

Structure (SMILES): O=C(O)c1ccc(C2C(C(=O)c3ccccc3)=C(O)C(=O)N2c2ccc(O)c(C(=O)O)c2)cc1 (configuration not stated)
- Activity [3]: < 30%

Structure (SMILES): O=C(O)c1cccc(N2C(=O)C(O)=C(C(=O)c3ccc(Br)cc3)C2c2ccc(-c3nccs3)cc2)c1 (configuration not stated)
- inhibition [5]: inactive

Structure (SMILES): O=C(C1=C(O)C(=O)N(c2ccc(O)c(C(=O)O)c2)C1c1ccc(-c2nccs2)cc1)c1ccc(Br)cc1 (configuration not stated)
- inhibition [6]: Dose-dependent effect
- inhibition (JAR [7]): Active
- inhibition (JAR [8]): Active
- Activity [3]: < 30%
- Activity [9]: Dose-dependent effect

Next, values leading:

- IC50 [1]: 7 µM
Structure (SMILES): CCOc1cccc2c1N[C@@H](c1ccc(C(=O)O)cc1)[C@H]1CC=C[C@@H]21

- IC50 [2]: 30 µM
Structure (SMILES): O=C(O)c1ccc(C2C(C(=O)c3ccc(Br)cc3)=C(O)C(=O)N2c2ccc(O)c(C(=O)O)c2)cc1 (configuration not stated)

- EC50 [4]: 100 µM
Structure (SMILES): O=C(C1=C(O)C(=O)N(c2ccc(O)c(C(=O)O)c2)C1c1ccc([N+](=O)[O-])cc1)c1ccccc1 (configuration not stated)

- IC50 [2]: 30 µM
Structure (SMILES): COc1ccc(C(=O)C2=C(O)C(=O)N(c3ccc(O)c(C(=O)O)c3)C2c2ccc(C(=O)O)cc2)cc1 (configuration not stated)
